Only some compounds are listed: those with a hit (about 1.2% of all), similar ones and a draw of the others.
Rad51 HR inh – human RAD51 strand exchange inhibitors, primary screen, biochemical, fluorescence; DNA repair protein RAD51 homolog 1 (Homo sapiens), Q06609; hRad51 DNA strand exchange, fluorescence dequenching; inhibition, % at 10 µM; actives 0.085% (n = 200,000); AID 1385, 2008;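 active = inhibition above 40% at the single screening dose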;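 also: 0% = DMSO control wells and 100% = blanks with heterologous ssDNA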
Target sequence (Q06609 whole entry, looked up): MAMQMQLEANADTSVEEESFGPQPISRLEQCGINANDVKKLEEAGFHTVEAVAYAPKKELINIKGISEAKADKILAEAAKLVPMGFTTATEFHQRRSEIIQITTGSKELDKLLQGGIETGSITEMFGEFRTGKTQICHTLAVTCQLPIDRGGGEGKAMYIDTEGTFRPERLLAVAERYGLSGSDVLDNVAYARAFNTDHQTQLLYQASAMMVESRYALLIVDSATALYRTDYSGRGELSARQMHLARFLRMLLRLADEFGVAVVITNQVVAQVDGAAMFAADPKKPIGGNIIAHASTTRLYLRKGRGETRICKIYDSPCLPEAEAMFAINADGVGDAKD
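Test system: preformed human Rad51 ssDNA filaments; also added: Donor/quencher-labelled 47-bp dsDNA substrate; doses: 10 µM final, single point; times: 37 °C 15-min filament assembly, 30-min compound preincubation, 15-min exchange; detection: FRET fluorescence dequenching, excitation 485 nm, emission 520 nm; read-out basis: Fluorescence-based percent inhibition, control- and blank-normalised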
DNA FID counter – compounds displacing fluorescent DNA intercalator, primary screen, artefact control for HCV NS3 helicase inhibitor project, biochemical, FID fluorescence; DNA fluorescent intercalator displacement; inhibition, % at 7.9 µM; actives 0.17% (n = 290,000); in the data active = inhibition above about 37%;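 also: 0% = vehicle and 100% = reference compound; higher means more ethidium bromide displaced from hairpin DNA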
Wee1 degr inh – Wee1 degradation inhibitors, primary screen, cell-based, HeLa, Wee1K328M-luciferase, luminescence | Wee1-like protein kinase (Homo sapiens), P30291 | HeLa Luc-Wee1K328M stability; 100% = proteasome inhibitor MG132 effect | reporter increase, % at 5 µM | actives 1.2% (n = 220,000) | AID 1321, 2008;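 active = activation above the mean of all tested compounds plus 3 SD, set per screening run, cut at about 8.8% in these data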;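 also: cells exposed to compound for 20 h before luminescence read; 0% = DMSO alone and 100% = MG132 at 30 µM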
RBBP9 inhibitor – human RBBP9 inhibitors, primary screen, biochemical, fluorescence polarization, FP-Rh probe, HTS; Serine hydrolase RBBP9 (Homo sapiens), O75884; inhibition, % at 7.94 µM; actives 0.2% (n = 220,000); recombinant RBBP9;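 active = inhibition above the campaign mean of all tested compounds plus 3 SD, cut at about 14% in these data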;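 also: plate controls were DMSO wells with RBBP9 for no effect and wells lacking RBBP9 protein for full effect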
Target sequence (O75884 whole entry, looked up): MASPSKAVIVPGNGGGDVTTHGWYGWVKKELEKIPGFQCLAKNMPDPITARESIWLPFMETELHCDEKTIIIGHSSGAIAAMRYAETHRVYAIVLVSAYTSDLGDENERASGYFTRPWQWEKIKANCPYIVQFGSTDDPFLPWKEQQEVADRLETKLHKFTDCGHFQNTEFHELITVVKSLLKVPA
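Test system: recombinant human RBBP9; Timing: 30 min then 45 min, 25 °C; Detection: fluorescence polarization; Control set: RBBP9 with DMSO as uninhibited control, no-protein wells as full inhibition; Compound dosing: one concentration, 7.94 µM nominal, 0.794% DMSO; Probe or stimulus: FP-Rh activity-based probe, 375 nM before mixing.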
Numbers without * were called inactive; · = no result shown.

SMILES | Rad51 HR inh | DNA FID counter | Wee1 degr inh | RBBP9 inhibitor
CC(=O)c1cccc2c(O)c(C3=Nc4ccccc4C3=O)[nH]c12 | -1.6 | -5.7 | 0.8 | -1.9
CCCNC(=O)Nc1nc2ccccc2s1 | 1.3 | -3.2 | 9.2* | 0.6
COc1ccc(C2=NS(=O)(=O)N(C)C(C(=O)N3CCC(C(N)=O)CC3)=C2)cc1 | · | -5.1 | · | ·
CC(C)CNS(=O)(=O)c1ccc(OCC(=O)Nc2ccc(F)cc2F)cc1 | 6.2 | -15.0 | 9.0* | 7.4
COc1ccc(CC(=O)N2CCc3cc(OC)c(OC)cc3C2O)cc1OC (configuration not stated) | · | -10.2 | 5.1 | -8.0
CN(C(=O)CSC(=O)c1ccccc1)c1ccccc1 | · | -27.1 | · | ·
C/C=C/c1cc(CN2CCN(c3ccc(OC)cc3)CC2)c(O)c(OC)c1 | 10.2 | 3.4 | -0.6 | -5.5
COC(=O)c1ccccc1NC(=O)CCCCCn1nnc2ccccc2c1=O | · | -36.3 | · | ·
O=C(NCCc1ccccn1)c1ccc(NS(=O)(=O)c2ccc(F)cc2)cc1 | 13.1 | -9.9 | 1.6 | 2.2
CCOC(=O)c1ccc(CNCc2ccc(C)cc2)cc1 | · | 8.3 | -1.3 | -2.5
COc1ccc2cc(C(=O)C3CCCN(C(=O)c4csnn4)C3)ccc2c1 (configuration not stated) | · | -20.5 | -0.4 | 0.9
CCc1ccc(Nc2ccc(S(=O)(=O)N3CCOCC3)cc2[N+](=O)[O-])cc1 | 5.7 | 1.6 | 9.7* | -2.9
CN(C)S(=O)(=O)c1ccc(Cl)c(NC(=O)COC(=O)c2cc(-c3ccccc3)nc3ccccc23)c1 | · | 1.7 | -1.7 | -10.5
Cc1ccc(O)c(/C=N/NC(=O)CN2CCCC2)c1 | · | 1.3 | · | ·
O=C(COS(=O)c1ccccc1)Nc1cc(Cl)ccc1N1CCOCC1 (configuration not stated) | -8.4 | -13.1 | 9.0* | -10.7
O=C(CN1CCCCCCC1)N/N=C/c1ccc(F)cc1F | 10.2 | 5.1 | 9.6* | -4.3
Cc1ccccc1C(=O)NNc1ncnc2c1cnn2C | 8.3 | 12.6 | 1.4 | -9.1
O=C(/C=C/c1ccccc1)c1ccc(NC2=NCCCS2)cc1 | · | -0.4 | -2.9 | -8.3
Cc1nc2scc(-c3cccs3)c2c(=O)n1CC(=O)O | 115.2* | -3.1 | 1.2 | -6.2
CC1CCCCN1S(=O)(=O)c1ccc2c(c1)CCN2C(=O)C1CCC1 (configuration not stated) | · | -4.4 | 8.8* | 5.5
COCCCNC(=O)CN(c1cc(C(F)(F)F)ccc1Cl)S(C)(=O)=O | · | -1.5 | 10.5* | -13.4
COc1ccc(-c2nn(-c3ccccc3)cc2/C=N/n2cnnc2)cc1OC | -3.2 | -13.3 | 9.3* | 11.1
COc1ccc(-c2coc3cc(O)cc(O)c3c2=O)cc1 | 3.7 | -6.1 | 10.1* | -8.7
O=c1/c(=C/c2ccc(O)cc2)sc2n1CCCN=2 | -4.4 | 1.3 | 1.7 | -4.8
CC(=O)Nc1cccc(C(=O)Nc2ccccc2N2CCOCC2)c1 | -3.0 | -5.6 | 9.0* | -0.3
SMILES | Rad51 HR inh | DNA FID counter | Wee1 degr inh | RBBP9 inhibitor
CC(C)C(=O)Nc1cccc(-c2cn3ccccc3n2)c1 | · | -7.1 | 0.9 | -11.9
Cc1ccc(NS(=O)(=O)N(C)C)cc1 | 6.0 | -0.5 | 9.8* | -1.0
CCO[C@H]1OC(C(N)=O)=C[C@@H](c2coc3ccccc3c2=O)[C@@H]1CCCO | -0.1 | -9.8 | 9.2* | -2.6
COc1cc(C(=O)NCc2nnc(SCC(=O)NC3CCCCC3)o2)cc(OC)c1OC | · | -24.9 | · | ·
CCOC(=O)NC(=O)/C(N=Nc1ccc(C(F)(F)F)cc1)=C(\C)O | 4.0 | -3.4 | 9.9* | -10.8
Clc1ccc(CO/N=C2\CCCc3nonc32)c(Cl)c1 | 21.6 | 1.4 | 4.2 | -4.6
CCC(C)NS(=O)(=O)c1ccc(OCC(=O)Nc2ccc(F)cc2F)cc1 (configuration not stated) | -5.2 | -17.9 | -1.2 | -2.1
COc1cccc(N2CCN(c3ccc4nnc(CCC(=O)N5CCC(C)CC5)n4n3)CC2)c1 | · | -62.2 | · | ·
Cc1ccccc1OCc1nc(-c2ccccc2)no1 | 2.6 | -3.9 | 11.3* | 1.3
N=c1n(CCN2CCOCC2)c2ccccc2n1CC(=O)c1ccc(Cl)c(Cl)c1 | 11.3 | -7.5 | -1.7 | -3.2
NC(=O)NC(=O)CN1c2cccc3cccc(c23)S1(=O)=O | · | -1.2 | · | ·
Oc1ccc2ccccc2c1Br | 43.0* | 3.5 | 6.7 | -1.0
CC(NC(=O)C1CCN(S(=O)(=O)N2CCCCCC2)CC1)c1ccccc1 (configuration not stated) | -9.6 | -12.6 | 1.8 | -2.5
Cc1ccc(C(=O)NC(C)CCc2ccccc2)cc1[N+](=O)[O-] (configuration not stated) | -3.7 | -5.9 | 11.3* | 0.4
CSCCC(NS(=O)(=O)c1ccc(Cl)cc1)C(=O)OCC(=O)c1c(C)[nH]c2ccccc12 (configuration not stated) | · | -19.8 | -1.9 | -14.3
COc1ccccc1C(=O)N/C(=C/c1ccccc1)C(=O)Nc1ccc(C(=O)O)cc1 | -41.1 | -26.6 | 10.3* | 4.8
CCOC(=O)C(=CNc1ccc(Oc2cccnc2)nc1)C(=O)OCC | 13.6 | -22.9 | 9.9* | 1.3
NNC(=S)Nc1c(Br)cc(F)cc1Br | -1.6 | -26.0 | -0.9 | -8.2
O=C(CC1S/C(=N/N=C/c2c[nH]c3ccccc23)NC1=O)Nc1ccccc1 (configuration not stated) | -6.5 | 14.4 | -2.6 | -4.8
CSc1ccc(CN2CCN(CCC(C)C)C(CCO)C2)cc1 (configuration not stated) | -7.4 | 8.7 | 10.2* | 2.8
COc1ccc2c(=O)cc(-c3ccccc3F)oc2c1 | 8.7 | -16.2 | 9.4* | 1.6
CCN1C/C(=C\c2cccc(C)c2)c2nc3ccccc3c(C(=O)O)c2C1 | -4.9 | -12.3 | -0.9 | -2.8
CCO/C=N/Nc1nc(C(F)(F)F)nc2c1cnn2Cc1ccccc1 | · | -0.9 | · | ·
Cc1cc(C(=O)OCC(=O)Nc2cccc(S(=O)(=O)N(C)C)c2)c2ccccc2n1 | 1.6 | -2.2 | 10.7* | -3.6
COc1ccc(NC(=O)/C(Cl)=C(/Cl)S(=O)Cc2ccc(Cl)cc2)cn1 (configuration not stated) | 1.6 | -15.5 | 12.7* | -10.6
SMILES | Rad51 HR inh | DNA FID counter | Wee1 degr inh | RBBP9 inhibitor
FC(F)(F)c1cc(N2CCN(Cc3ccccc3)CC2)c2ccccc2n1 | 0.0 | -5.8 | 10.2* | 4.4
CC(C)c1ccccc1NS(C)(=O)=O | -17.4 | 8.2 | 16.0* | 2.8
O=C(/C=C/c1ccccc1)C1C(=O)c2ccccc2C1=O | 6.5 | -9.9 | 10.1* | -8.8
C#CCOCCOCCOCCNc1nc(N2CCN(C(=O)[C@H](Cc3cc4ccccc4[nH]3)n3cc([C@@H](N)C(C)CC)nn3)CC2)nc(N2CCN(C(=O)[C@H](Cc3cc4ccccc4[nH]3)n3cc([C@@H](N)CC(C)C)nn3)CC2)n1 (some centres not stated) | · | 40.8* | 4.9 | -3.2
CC(=O)C1=C(c2cccc([N+](=O)[O-])c2)N(C(C)=O)n2c(C)nnc2S1 | -35.7 | 6.9 | 10.0* | -12.5
CCOC(=O)c1sc2nc(-c3cccnc3)ccc2c1N | 4.5 | 6.6 | 9.3* | 2.5
COc1ccc(OC)c(Nc2nc(NCCCN(C)C)nc(N)c2[N+](=O)[O-])c1 | 40.8* | 40.7* | 0.8 | 4.5

High-throughput results as filed in PubChem.
